# Measured values of several laboratories.
# Lines come from different studies, so protocols differ.
SMILES,tested on,test,test system,conditions,measurement,value
CCCN(c1ccc(F)cc1)c1c(-c2ccccn2)nc2ccccn12,Leishmania infantum,parasite growth,,"5 days, intracellular, amastigote",EC50,1.58 µM
O=C(O)CN1C(=O)/C(=C/c2ccc(-c3ccc(N(c4ccccc4)c4ccccc4)cc3)c3ccccc23)NC1=S,Streptococcus mutans,"microbial killing, broth dilution",ATCC25175,,MBC,> 1000 µg/mL
COc1ccc(NC(=O)c2c(Nc3ccccc3)sc(C(=O)NN=Cc3ccc(Cl)cc3)c2NC(C)=O)cc1,HCT-116,"cell growth or viability, SRB",,"1 nM, 48 h",viability,101%
COc1ccc(/C=C/c2coc3ccc(OC)cc3c2=O)cc1,HSC-2,"cell growth or viability, MTT",,7 h,CC50,20 µM
O=C1NC(=S)N/C1=C\c1ccc(-c2ccc(N(c3ccccc3)c3ccccc3)cc2)cc1,Streptococcus pyogenes,"microbial killing, broth dilution",ATCC19615,,MBC,> 1000 µg/mL
c1ccc(-c2nc3n(c2-c2ccncc2)CCC3)nc1,Leishmania infantum,parasite growth,,"intracellular, amastigote",IC50,> 64 µM
O=C1NC(=S)N/C1=C\c1ccc(-c2ccc(N(c3ccccc3)c3ccccc3)cc2)c2ccccc12,Streptococcus mutans,"microbial killing, broth dilution",ATCC25175,,MBC,> 1000 µg/mL
COc1ccc2occ(/C=C/c3ccc(O)cc3)c(=O)c2c1,HSC-2,"cell growth or viability, MTT",,7 h,CC50,5.5 µM
CS(=O)(=O)c1ccc2nc(-c3ccccn3)c(Nc3ccc(F)cc3)n2c1,Leishmania infantum,parasite growth,,"intracellular, amastigote",IC50,32.5 µM
COc1ccc(NC(=O)c2c(Nc3ccccc3)sc(C#N)c2NC(=O)CNc2ccc([N+](=O)[O-])cc2)cc1,HCT-116,"cell growth or viability, SRB",,"1 nM, 48 h",viability,103%
NC(=O)N1c2ccccc2C=Cc2ccccc21,,MES seizures,rat,intraperitoneal,ED50,6.5 mg/kg
COc1ccc(NC(=O)c2c(Nc3ccccc3)sc(C#N)c2NC(=O)CNc2ccccc2Cl)cc1,HCT-116,"cell growth or viability, SRB",,"0.1 µM, 48 h",viability,64.3%
CC(=O)N(c1ccc(F)cc1)c1c(-c2ccccn2)nc2ccccn12,Leishmania infantum,parasite growth,,"intracellular, amastigote",IC50,> 64 µM
COc1ccc(NC(=O)c2c(Nc3ccccc3)sc(C(=O)NN=Cc3ccc(C)cc3)c2NC(C)=O)cc1,HCT-116,"cell growth or viability, SRB",,"1 µM, 48 h",viability,76.4%
COc1ccc2occ(/C=C/c3cc(OC)c(OC)c(OC)c3)c(=O)c2c1,HSC-2,"cell growth or viability, MTT",,6.7 h,CC50,50 µM
COc1ccc(NC(=O)c2c(Nc3ccccc3)sc(C#N)c2NC(=O)CNc2ccc(Cl)cc2)cc1,HCT-116,"cell growth or viability, SRB",,"100 µM, 48 h",viability,33.5%
O=C1O[C@H]([C@@H](O)CO)C(O)=C1O,,"DPPH scavenging, absorbance",,15 min,EC50,34 µM
Fc1ccc(NCc2c(-c3ccccn3)nc3ccccn23)cc1,Leishmania infantum,parasite growth,,"5 days, intracellular, amastigote",EC50,12.6 µM
O=C(O)CN1C(=O)/C(=C/c2c3ccccc3c(-c3ccc(N(c4ccccc4)c4ccccc4)cc3)c3ccccc23)SC1=S,Streptococcus mutans,"microbial growth, broth dilution",ATCC25175,,MIC,> 1000 µg/mL
COc1ccc(NC(=O)c2c(Nc3ccccc3)sc(C(=O)NN=Cc3ccc(Br)cc3)c2NC(C)=O)cc1,HCT-116,"cell growth or viability, SRB",,"1 µM, 48 h",viability,72.8%
O=C(O)CN1C(=O)/C(=C/c2ccc(-c3ccc(N(c4ccccc4)c4ccccc4)cc3)c3ccccc23)SC1=S,Streptococcus mutans,"microbial killing, broth dilution",ATCC25175,,MBC,> 1000 µg/mL
COc1ccc(NC(=O)c2c(Nc3ccccc3)sc(C#N)c2NC(=O)CNc2ccc(OC)c(OC)c2)cc1,HCT-116,"cell growth or viability, SRB",,"1 µM, 48 h",viability,65.2%
Fc1ccc(Nc2c(-c3ccc(F)cn3)nc3ccccn23)cc1,Leishmania infantum,parasite growth,,"5 days, intracellular, amastigote",EC50,12.6 µM
O=C1NC(=S)S/C1=C\c1ccc(-c2ccc(N(c3ccccc3)c3ccccc3)cc2)c2ccccc12,Streptococcus mutans,"microbial killing, broth dilution",ATCC25175,,MBC,> 1000 µg/mL
N#Cc1ccc(-c2c(-c3ccccn3)nc3n2CCC3)cc1,Leishmania infantum,parasite growth,,"5 days, intracellular, amastigote",EC50,31.6 µM
O=C(O)CN1C(=O)/C(=C/c2ccc(-c3ccc(N(c4ccccc4)c4ccccc4)cc3)cc2)SC1=S,Streptococcus mutans,"microbial growth, broth dilution",ATCC25175,,MIC,1000 µg/mL
COc1ccc(NC(=O)c2c(Nc3ccccc3)sc(C#N)c2NC(=O)CNc2ccc(Br)cc2)cc1,HCT-116,"cell growth or viability, SRB",,"1 nM, 48 h",viability,101%
Cc1ccc2nc(-c3ccccc3)c(CNc3ccc(F)cc3)n2c1,Leishmania infantum,parasite growth,,"intracellular, amastigote",IC50,> 64 µM
